This is an account of results in ChEMBL document CHEMBL1156724, “Synthesis of triazole-oxazolidinones via a one-pot reaction and evaluation of their antimicrobial activity” (2008).

Type in all cases: functional
Experiment [1] deals with Mycolicibacterium smegmatis. The experiment can be described thus: Antibacterial activity against Mycobacterium smegmatis ATCC 14468 assessed as zone of inhibition diameter at 1 mg/mL after 48 hrs by Kirby-Bauer disk diffusion assay. Particulars: ATCC 14468, 48 h, read-out: IZ. The essentials:
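Kirby–Bauer disk diffusion on Middlebrook 7H10 agar with 0.5% glycerol and OADC. Inoculum grown in 7H9 with 0.2% glycerol and ADC about 24 h at 37 °C, 180 rpm. 10 µL of 1 mg/mL compound in DMSO applied to 6 mm disks. INH (1 mg/mL in DMSO) positive control, DMSO negative control. Plates incubated 48 h at 37 °C. Inhibition zone diameter measured.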

Experiment [2] has as its system Mycolicibacterium smegmatis. Put plainly: Antibacterial activity against Mycobacterium smegmatis ATCC 14468 after 48 hrs visualized by MTT […]. Particulars: ATCC 14468, 48 h.
For experiment [3], the system named is Bacillus subtilis. The experiment can be described thus: Antibacterial activity against Bacillus subtilis ATCC 6633 after 24 hrs visualized by MTT analyzed by broth microdilution assay. To be noted: ATCC 6633, 24 h. (Dilution methods test growth across graded concentrations, often in twofold steps.)
The test system of experiment [4] is Bacillus subtilis. Put plainly: Antibacterial activity against Bacillus subtilis ATCC 6633 assessed as zone of inhibition diameter at 1 mg/mL after 24 hrs by Kirby-Bauer disk diffusion assay. To be noted: ATCC 6633, 24 h, read-out: IZ. The essentials:
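Kirby–Bauer disk diffusion on nutrient agar, inoculum grown in Mueller–Hinton broth about 24 h at 37 °C, 180 rpm. 10 µL of 1 mg/mL compound in DMSO applied to 6 mm paper disks. Vancomycin (1 mg/mL in water) positive control, DMSO negative control. Plates incubated 24 h at 37 °C. Inhibition zone diameter measured.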
For orientation: In agar diffusion tests the substance spreads into inoculated agar from a disc or well.

Experiment [5] concerns Enterococcus faecalis. Put plainly: Antibacterial activity against Enterococcus faecalis ATCC 29212 after 24 hrs visualized by MTT analyzed by broth microdilution assay. Particulars: ATCC 29212, 24 h.
Experiment [6] deals with Enterococcus faecalis. The experiment can be described thus: Antibacterial activity against Enterococcus faecalis ATCC 29212 assessed as zone of inhibition diameter at 1 mg/mL after 24 hrs by Kirby-Bauer disk diffusion assay. The essentials:
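Inoculum grown in Mueller–Hinton broth ~24 h at 37 °C, 180 rpm, then plated on nutrient agar. Kirby–Bauer disk method: 10 µL of 1 mg/mL solution in DMSO applied to 6 mm sterile paper disk; vancomycin (1 mg/mL in water) positive control, DMSO negative control. Plates incubated 24 h at 37 °C; inhibition zone diameter measured.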

Molecules are shown by their SMILES. In brackets after ≈: the same amount, converted by molar mass. Activity calls are given as the source filed them. The rule behind the calls is not given here.

What is called MIC is the lowest concentration found to suppress growth. Lower therefore signals inhibition by little substance. In the case of `CC(=O)c1ccc(N2CC(Cn3ccnn3)OC2=O)cc1` (stereo not drawn), the zone of inhibition at 1000 µg/mL came out at 25 mm in experiment [1] and 26 mm in the experiment on Bacillus subtilis [4]. Besides, the MIC in experiment [2] amounted to 1 µg/mL (≈ 3.49 µM); in the experiment on Bacillus subtilis [3], 4 µg/mL (≈ 14 µM); with Enterococcus faecalis [5], 16 µg/mL (≈ 55.9 µM). For the same compound, the outcome in the experiment on Enterococcus faecalis [6] was inactive.
On to `CN[C@H](CC(C)C)C(=O)N[C@H]1C(=O)N[C@@H](CC(N)=O)C(=O)N[C@H]2C(=O)N[C@H]3C(=O)N[C@H](C(=O)N[C@H](C(=O)O)c4cc(O)cc(O)c4-c4cc3ccc4O)[C@H](O)c3ccc(c(Cl)c3)Oc3cc2cc(c3O[C@@H]2O[C@H](CO)[C@@H](O)[C@H](O)[C@H]2O[C@H]2C[C@](C)(N)[C@H](O)[C@H](C)O2)Oc2ccc(cc2Cl)[C@H]1O` [VANCOMYCIN], for which the MIC with Bacillus subtilis [3] turned out to be 0.5 µg/mL (≈ 0.345 µM); against Enterococcus faecalis [5] it was 1 µg/mL (≈ 0.69 µM). Besides, the zone of inhibition at 1000 µg/mL came to 15 mm in the experiment on Bacillus subtilis [4] and 14 mm in the experiment with Enterococcus faecalis [6] (ATCC 29212, 24 h, read-out: IZ).
Regarding `CC(=O)c1ccc(N2CC(Cn3cc(CCO)nn3)OC2=O)cc1` (stereo not drawn), the values for the zone of inhibition at 1000 µg/mL (in experiment [1]; in the experiment on Bacillus subtilis [4]) were 15 mm and 17 mm, respectively. Moreover, the MIC in experiment [2] is 16 µg/mL (≈ 48.4 µM); in the experiment with Bacillus subtilis [3], over 32 µg/mL; in the experiment on Enterococcus faecalis [5], over 32 µg/mL. For the same compound, the result in the experiment on Enterococcus faecalis [6] was inactive.
Turning to `NNC(=O)c1ccncc1` [ISONIAZID], the zone of inhibition at 1000 µg/mL in experiment [1] is 17 mm. In experiment [2], the MIC was determined as 4 µg/mL (≈ 29.2 µM).
